Assay results as given in ChEMBL document CHEMBL1629608, “Variations in amino acid composition of antisense peptide-phosphorodiamidate morpholino oligomer affect potency against Escherichia coli in vitro and in vivo” (Antimicrob Agents Chemother, 2009).
≈ marks a conversion by molar mass, not a printed value. Calls of active or inactive are those of the source. The rule behind the calls is not given here.

Columns and labels:
[1] = system: Escherichia coli; assay: Antibacterial activity against Escherichia coli K-12 W3110 infected in mouse assessed as increase of mouse survival at 30 ug, ip administered 15 mins and 12 hrs postinfection; assay type: functional, organism-based; details: K-12 substr. W3110
Summary of the method: (§1)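 Mice in groups of 3–7 were infected intraperitoneally with E. coli W3110 from an LB culture. They were treated ip at 15 min and 12 h postinfection with 10, 30, 100 or 300 μg per dose; 300 μg is noted as ~15 mg/kg. Controls were water or scrambled-sequence PPMO. Survival was followed to 48 h and analysed by the Kaplan-Meier method.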

[2] = system: Escherichia coli; assay: Antibacterial activity against Escherichia coli K-12 W3110 infected in mouse assessed as reduction of bacterial level in blood at 30 ug, ip administered 15 mins and 12 hrs postinfection measured after 2 hrs post dose relative to control; assay type: functional
Summary of the method: (§2)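 Mice in groups of 3–7 were infected intraperitoneally with E. coli W3110 from an LB culture. They were dosed ip with 10–300 μg per dose at 15 min and 12 h postinfection. Controls were water or scrambled-sequence PPMO. Blood was taken at 2, 6, 12, 24 and 48 h, diluted and plated on LB for CFU/ml. Log CFU was compared by one-way ANOVA with Tukey-Kramer; mean ± SD.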

[3] = system: Escherichia coli; assay: Antibacterial activity against Escherichia coli K-12 W3110 infected in mouse assessed as reduction of bacterial level in blood at 100 to 300 ug, ip administered 15 mins and 12 hrs postinfection relative to control; assay type: functional, K-12 substr. W3110
Summary of the method: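 E. coli K-12 W3110 was grown in LB broth for the inoculum and injected intraperitoneally into groups of 3–7 mice. Conjugates were given ip at 15 min and 12 h postinfection (10–300 μg per dose), with water or scrambled-sequence conjugate as controls. Blood drawn at 2, 6, 12, 24 and 48 h was diluted and plated on LB for CFU counts. Survival was followed by Kaplan-Meier, and log CFU was compared by ANOVA with Tukey-Kramer.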

[4] = system: Escherichia coli; assay: Ratio of compound MIC to ampicillin MIC for Escherichia coli K-12 W3110; assay type: functional, K-12 substr. W3110
[5] = system: Escherichia coli; assay: Antibacterial activity against Escherichia coli K-12 W3110 by microdilution method; assay type: functional; details: K-12 substr. W3110
[6] = system: Escherichia coli; assay: Antibacterial activity against Escherichia coli K-12 W3110 infected in mouse assessed as reduction of bacterial level in blood at 100 ug, ip administered 15 mins and 12 hrs postinfection measured after 12 hrs post dose relative to control; assay type: functional, K-12 substr. W3110; summary of the method: as §2
[7] = system: Escherichia coli; assay: Antibacterial activity against Escherichia coli K-12 W3110 infected in mouse assessed as reduction of bacterial level in blood at 300 ug, ip administered 15 mins and 12 hrs postinfection measured after 12 hrs post dose relative to control; assay type: functional, K-12 substr. W3110; summary of the method: as §2
[8] = system: Escherichia coli; assay: Antibacterial activity against Escherichia coli K-12 W3110 infected in mouse assessed as increase of mouse survival at 30 to 300 ug, ip administered 15 mins and 12 hrs postinfection; assay type: functional, organism-based; details: K-12 substr. W3110; summary of the method: as §1
[9] = system: Escherichia coli; assay: Antibacterial activity against Escherichia coli K-12 W3110 infected in mouse assessed as increase of mouse survival at 10 ug, ip administered 15 mins and 12 hrs postinfection; assay type: functional, organism-based; details: K-12 substr. W3110, filed as antagonist; summary of the method: as §1

SMILES: CC1(C)S[C@@H]2[C@H](NC(=O)[C@H](N)c3ccccc3)C(=O)N2[C@H]1C(=O)O [AMPICILLIN]
- Activity [1]: inactive
- Activity ([2]; K-12 substr. W3110): inactive
- log10cfu [3]: 3

SMILES: Cc1cn([C@H]2CN(P(=O)(OC[C@@H]3CN(P(=O)(OC[C@@H]4CN(P(=O)(OC[C@@H]5CN(P(=O)(OC[C@@H]6CN(P(=O)(OC[C@@H]7CN(P(=O)(OC[C@@H]8CN(P(=O)(OC[C@@H]9CN(P(=O)(OC[C@@H]%10CNC[C@H](n%11cnc%12c(=O)[nH]c(N)nc%12%11)O%10)N(C)C)C[C@H](n%10cc(C)c(=O)[nH]c%10=O)O9)N(C)C)C[C@H](n9cnc%10c(=O)[nH]c(N)nc%109)O8)N(C)C)C[C@H](n8cnc9c(N)ncnc98)O7)N(C)C)C[C@H](n7cc(C)c(=O)[nH]c7=O)O6)N(C)C)C[C@H](n6cnc7c(N)ncnc76)O5)N(C)C)C[C@H](n5cnc6c(=O)[nH]c(N)nc65)O4)N(C)C)C[C@H](n4ccc(N)nc4=O)O3)N(C)C)C[C@@H](COP(=O)(N(C)C)N3C[C@@H](COP(=O)(N(C)C)N4C[C@@H](COP(=O)(N(C)C)N5CCN(C(=O)CCNC(=O)CCCCCNC(=O)[C@H](Cc6ccccc6)NC(=O)[C@H](Cc6ccccc6)NC(=O)[C@H](CCCNC(=N)N)NC(=O)[C@H](Cc6ccccc6)NC(=O)[C@H](Cc6ccccc6)NC(=O)[C@H](CCCNC(=N)N)NC(=O)[C@H](Cc6ccccc6)NC(=O)[C@H](Cc6ccccc6)NC(=O)[C@@H](N)CCCNC(=N)N)CC5)O[C@@H](n5ccc(N)nc5=O)C4)O[C@@H](n4cc(C)c(=O)[nH]c4=O)C3)O2)c(=O)[nH]c1=O (stereo not given in full)
- Ratio [4]: 2.5
- MIC [5]: 2.5 µM (≈ 13.3 µg/mL)

SMILES: Cc1cn([C@H]2CN(P(=O)(OC[C@@H]3CN(P(=O)(OC[C@@H]4CN(P(=O)(OC[C@@H]5CN(P(=O)(OC[C@@H]6CN(P(=O)(OC[C@@H]7CN(P(=O)(OC[C@@H]8CN(P(=O)(OC[C@@H]9CN(P(=O)(OC[C@@H]%10CNC[C@H](n%11cnc%12c(=O)[nH]c(N)nc%12%11)O%10)N(C)C)C[C@H](n%10cc(C)c(=O)[nH]c%10=O)O9)N(C)C)C[C@H](n9cnc%10c(=O)[nH]c(N)nc%109)O8)N(C)C)C[C@H](n8cnc9c(N)ncnc98)O7)N(C)C)C[C@H](n7cc(C)c(=O)[nH]c7=O)O6)N(C)C)C[C@H](n6cnc7c(N)ncnc76)O5)N(C)C)C[C@H](n5cnc6c(=O)[nH]c(N)nc65)O4)N(C)C)C[C@H](n4ccc(N)nc4=O)O3)N(C)C)C[C@@H](COP(=O)(N(C)C)N3C[C@@H](COP(=O)(N(C)C)N4C[C@@H](COP(=O)(N(C)C)N5CCN(C(=O)CCNC(=O)CCCCCNC(=O)[C@H](CCCNC(=N)N)NC(=O)CCCCNC(=O)[C@H](CCCNC(=N)N)NC(=O)[C@H](CCCNC(=N)N)NC(=O)CCCCNC(=O)[C@H](CCCNC(=N)N)NC(=O)[C@H](CCCNC(=N)N)NC(=O)CCCCNC(=O)[C@H](CCCNC(=N)N)NC(=O)[C@H](CCCNC(=N)N)NC(=O)CCCCNC(=O)[C@@H](N)CCCNC(=N)N)CC5)O[C@@H](n5ccc(N)nc5=O)C4)O[C@@H](n4cc(C)c(=O)[nH]c4=O)C3)O2)c(=O)[nH]c1=O (stereo not given in full)
- log10cfu [6]: 2.5
- log10cfu [7]: 2.5
- Activity [8]: Active
- MIC [5]: 1.25 µM (≈ 7.02 µg/mL)
- Activity [2]: 98%
- Activity [9]: Antagonist

SMILES: Cc1cn([C@H]2CN(P(=O)(OC[C@@H]3CN(P(=O)(OC[C@@H]4CN(P(=O)(OC[C@@H]5CN(P(=O)(OC[C@@H]6CN(P(=O)(OC[C@@H]7CN(P(=O)(OC[C@@H]8CN(P(=O)(OC[C@@H]9CN(P(=O)(OC[C@@H]%10CNC[C@H](n%11cnc%12c(=O)[nH]c(N)nc%12%11)O%10)N(C)C)C[C@H](n%10cc(C)c(=O)[nH]c%10=O)O9)N(C)C)C[C@H](n9cnc%10c(=O)[nH]c(N)nc%109)O8)N(C)C)C[C@H](n8cnc9c(N)ncnc98)O7)N(C)C)C[C@H](n7cc(C)c(=O)[nH]c7=O)O6)N(C)C)C[C@H](n6cnc7c(N)ncnc76)O5)N(C)C)C[C@H](n5cnc6c(=O)[nH]c(N)nc65)O4)N(C)C)C[C@H](n4ccc(N)nc4=O)O3)N(C)C)C[C@@H](COP(=O)(N(C)C)N3C[C@@H](COP(=O)(N(C)C)N4C[C@@H](COP(=O)(N(C)C)N5CCN(C(=O)CCNC(=O)CCCCCNC(=O)[C@H](CCCCN)NC(=O)[C@H](Cc6ccccc6)NC(=O)[C@H](Cc6ccccc6)NC(=O)[C@H](CCCCN)NC(=O)[C@H](Cc6ccccc6)NC(=O)[C@H](Cc6ccccc6)NC(=O)[C@H](CCCCN)NC(=O)[C@H](Cc6ccccc6)NC(=O)[C@H](Cc6ccccc6)NC(=O)[C@@H](N)CCCCN)CC5)O[C@@H](n5ccc(N)nc5=O)C4)O[C@@H](n4cc(C)c(=O)[nH]c4=O)C3)O2)c(=O)[nH]c1=O (stereo not given in full)
- MIC [5]: 10 µM (≈ 53.6 µg/mL)

SMILES: Cc1cn([C@H]2CN(P(=O)(OC[C@@H]3CN(P(=O)(OC[C@@H]4CN(P(=O)(OC[C@@H]5CN(P(=O)(OC[C@@H]6CN(P(=O)(OC[C@@H]7CN(P(=O)(OC[C@@H]8CN(P(=O)(OC[C@@H]9CN(P(=O)(OC[C@@H]%10CNC[C@H](n%11cnc%12c(=O)[nH]c(N)nc%12%11)O%10)N(C)C)C[C@H](n%10cc(C)c(=O)[nH]c%10=O)O9)N(C)C)C[C@H](n9cnc%10c(=O)[nH]c(N)nc%109)O8)N(C)C)C[C@H](n8cnc9c(N)ncnc98)O7)N(C)C)C[C@H](n7cc(C)c(=O)[nH]c7=O)O6)N(C)C)C[C@H](n6cnc7c(N)ncnc76)O5)N(C)C)C[C@H](n5cnc6c(=O)[nH]c(N)nc65)O4)N(C)C)C[C@H](n4ccc(N)nc4=O)O3)N(C)C)C[C@@H](COP(=O)(N(C)C)N3C[C@@H](COP(=O)(N(C)C)N4C[C@@H](COP(=O)(N(C)C)N5CCN(C(=O)CCNC(=O)CCCCCNC(=O)[C@@H](N)CCCNC(=O)CCCCCNC(=O)[C@@H](N)CCCNC(=O)[C@@H](N)CCCNC(=O)CCCCCNC(=O)[C@@H](N)CCCNC(=O)[C@@H](N)CCCNC(=O)CCCCCNC(=O)[C@@H](N)CCCNC(=O)[C@@H](N)CCCNC(=O)CCCCCNC(=O)[C@@H](N)CCCN)CC5)O[C@@H](n5ccc(N)nc5=O)C4)O[C@@H](n4cc(C)c(=O)[nH]c4=O)C3)O2)c(=O)[nH]c1=O (stereo not given in full)
- MIC [5]: 10 µM (≈ 53.3 µg/mL)

SMILES: Cc1cn([C@H]2CN(P(=O)(OC[C@@H]3CN(P(=O)(OC[C@@H]4CN(P(=O)(OC[C@@H]5CN(P(=O)(OC[C@@H]6CN(P(=O)(OC[C@@H]7CN(P(=O)(OC[C@@H]8CN(P(=O)(OC[C@@H]9CN(P(=O)(OC[C@@H]%10CNC[C@H](n%11cnc%12c(=O)[nH]c(N)nc%12%11)O%10)N(C)C)C[C@H](n%10cc(C)c(=O)[nH]c%10=O)O9)N(C)C)C[C@H](n9cnc%10c(=O)[nH]c(N)nc%109)O8)N(C)C)C[C@H](n8cnc9c(N)ncnc98)O7)N(C)C)C[C@H](n7cc(C)c(=O)[nH]c7=O)O6)N(C)C)C[C@H](n6cnc7c(N)ncnc76)O5)N(C)C)C[C@H](n5cnc6c(=O)[nH]c(N)nc65)O4)N(C)C)C[C@H](n4ccc(N)nc4=O)O3)N(C)C)C[C@@H](COP(=O)(N(C)C)N3C[C@@H](COP(=O)(N(C)C)N4C[C@@H](COP(=O)(N(C)C)N5CCN(C(=O)CCNC(=O)CCCCCNC(=O)[C@H](CCCNC(=N)N)NC(=O)CCCCCNC(=O)[C@H](CCCNC(=N)N)NC(=O)CCCCCNC(=O)[C@H](CCCNC(=N)N)NC(=O)CCCCCNC(=O)[C@@H](N)CCCNC(=N)N)CC5)O[C@@H](n5ccc(N)nc5=O)C4)O[C@@H](n4cc(C)c(=O)[nH]c4=O)C3)O2)c(=O)[nH]c1=O (stereo not given in full)
- MIC [5]: 80 µM (≈ 394 µg/mL)

SMILES: Cc1cn([C@H]2CN(P(=O)(OC[C@@H]3CN(P(=O)(OC[C@@H]4CN(P(=O)(OC[C@@H]5CN(P(=O)(OC[C@@H]6CN(P(=O)(OC[C@@H]7CN(P(=O)(OC[C@@H]8CN(P(=O)(OC[C@@H]9CN(P(=O)(OC[C@@H]%10CNC[C@H](n%11cnc%12c(=O)[nH]c(N)nc%12%11)O%10)N(C)C)C[C@H](n%10cc(C)c(=O)[nH]c%10=O)O9)N(C)C)C[C@H](n9cnc%10c(=O)[nH]c(N)nc%109)O8)N(C)C)C[C@H](n8cnc9c(N)ncnc98)O7)N(C)C)C[C@H](n7cc(C)c(=O)[nH]c7=O)O6)N(C)C)C[C@H](n6cnc7c(N)ncnc76)O5)N(C)C)C[C@H](n5cnc6c(=O)[nH]c(N)nc65)O4)N(C)C)C[C@H](n4ccc(N)nc4=O)O3)N(C)C)C[C@@H](COP(=O)(N(C)C)N3C[C@@H](COP(=O)(N(C)C)N4C[C@@H](COP(=O)(N(C)C)N5CCN(C(=O)CCNC(=O)CCCCCNC(=O)[C@H](CCCNC(=N)N)NC(=O)CCNC(=O)CCNC(=O)[C@H](CCCNC(=N)N)NC(=O)CCNC(=O)CCNC(=O)[C@H](CCCNC(=N)N)NC(=O)CCNC(=O)CCNC(=O)[C@@H](N)CCCNC(=N)N)CC5)O[C@@H](n5ccc(N)nc5=O)C4)O[C@@H](n4cc(C)c(=O)[nH]c4=O)C3)O2)c(=O)[nH]c1=O (stereo not given in full)
- MIC [5]: > 80 µM
